This is an account of results in ChEMBL document CHEMBL4028848, “Discovery of N-{4-[5-(4-Fluorophenyl)-3-methyl-2-methylsulfanyl-3H-imidazol-4-yl]-pyridin-2-yl}-acetamide (CBS-3595), a Dual p38α MAPK/PDE-4 Inhibitor with Activity against TNFα-Related Diseases” (J Med Chem, 2017).

By inhibition is commonly meant the relative decrease from the control value, in per cent. The term Cmax denotes the peak of the concentration-time curve. One may read the AUC(0-t) as the area under the concentration-time curve up to a stated or last time point. The IC50 is the point on the concentration scale where inhibition reaches its midpoint. The AUC(0-inf) is total exposure, with the tail of the curve extrapolated. What is called half-life is the time needed for the level to fall by half in the phase considered. By inhibition in vivo is commonly meant the share of the control response that was lost under treatment.

Each structure is given as a SMILES string. The source made the active and inactive calls.

Data set [1] has as its target T1, Mitogen-activated protein kinase 14 (Homo sapiens, UniProt Q16539). Put plainly: Inhibition of p38MAPK alpha (unknown origin) at 10 uM relative to control.
The target in data set [2] is Mitogen-activated protein kinase 1 (Homo sapiens) (UniProt P28482). The data set can be described thus: Inhibition of MAPK1 (unknown origin) at 10 uM.
Data set [3] deals with Mitogen-activated protein kinase 12 (Homo sapiens) (UniProt P53778). Put plainly: Inhibition of p38MAPK gamma (unknown origin) at 10 uM relative to control.
The test system of the next data set is Canis familiaris. The data set can be described thus: Cmax in Beagle dog assessed as 4-(4-(4-fluorophenyl)-1-methyl-2-(methylsulfinyl)-1H-imidazol-5-yl)pyridin-2-amine level at 40 mg/kg, po by LC-MS/MS analysis. It counts as ADME, organism-based, Canis lupus familiaris. On the set-up: dose 40 mg/kg, route oral. The following applies: in vivo. The procedure, abridged: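 Toxicokinetics from a maximum-tolerated-dose study in four Beagle dogs given 40 mg/kg orally. Plasma levels of both parent and its predominant metabolite were monitored.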

The test system of data set [4] is Rattus norvegicus. The data set can be described thus: Antiarthritic activity in Lewis rat assessed as decrease in collagen-induced arthritic score at 50 mg/kg, po qd administered for 10 days. It counts as functional, organism-based. The procedure, abridged: (§1)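 Collagen-induced arthritis in male Lewis rats (5–6 per group). Groups received vehicle, dexamethasone 1 mg/kg, test item 50 mg/kg once daily, or 25 mg/kg twice daily for 10 days. Body weight, arthritic score and paw volume were monitored, and serum COMP was measured at the end.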

The nature of data set [5]: Cmax in male Sprague-Dawley rat at 30 mg/kg, po by LC-MS/MS analysis. It counts as ADME, organism-based. On the set-up: dose 30 mg/kg, route oral. The following applies: in vivo.
A short description of data set [6]: AUC (0 to t) in female Sprague-Dawley rat at 30 mg/kg, po by LC-MS/MS analysis. It counts as ADME, organism-based. The following applies: in vivo. The procedure, abridged: (§2)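 Rats of each sex received a single oral dose of 30 mg/kg. Plasma concentration–time profiles of parent were determined separately for females and males.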
Data set [7] deals with Liver. Put plainly: Drug metabolism in human liver microsomes assessed as 4-(4-(4-fluorophenyl)-1-methyl-2-(methylsulfinyl)-1H-imidazol-5-yl)pyridin-2-amine formation at 10 to 100 uM. It counts as ADME, microsome. The procedure, abridged: (§3)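 Test compound incubated at 10, 30 and 100 μM with liver microsomes from rat, Cynomolgus monkey or human, and metabolites monitored.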

The subject of data set [8] is Liver. The data set can be described thus: Drug metabolism in human liver microsomes assessed as 4-(4-(4-fluorophenyl)-1-methyl-2-(methylsulfonyl)-1H-imidazol-5-yl)pyridin-2-amine formation at 10 to 100 uM. Type of data set: ADME, microsome. In short, it runs like this: as §3
On the technique in general: Liver microsomes are a subcellular fraction often used to study metabolism.

For data set [9], the target named is T1, Mitogen-activated protein kinase 14. The data set can be described thus: Inhibition of p38alpha MAPK (unknown origin) by beta-galactosidase enzyme complementation assay.
Data set [10] can be described thus: AUC (0 to infinity) in male Sprague-Dawley rat at 30 mg/kg, po by LC-MS/MS analysis. The following applies: in vivo. It counts as ADME, organism-based. On the set-up: dose 30 mg/kg, time infinity, route oral. The procedure, abridged: as §2
Data set [11] in a line: Half life in male Sprague-Dawley rat at 30 mg/kg, po by LC-MS/MS analysis. Type of data set: ADME, organism-based. The following applies: in vivo.
For data set [12], the system named is Liver. The data set can be described thus: Drug metabolism in rat liver microsomes assessed as 4-(4-(4-fluorophenyl)-1-methyl-2-(methylsulfonyl)-1H-imidazol-5-yl)pyridin-2-amine formation at 10 to 100 uM. Type of data set: ADME, microsome. The procedure, abridged:
as §3

Data set [13] relates to Rattus norvegicus. Put plainly: In vivo inhibition of P38 MAPKalpha in Lewis rat assessed as decrease in LPS-stimulated TNFalpha level in serum at 10 mg/kg, po pretreated for 1 hr followed by LPS addition measured after 1.5 hrs post dose relative to control. It counts as functional. The procedure, abridged: (§4)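 Lewis rats, n = 8/group: females dosed orally at 10 mg/kg at −1, −3 or −5 h relative to LPS challenge, plus one male group dosed at −1 h. Male and female vehicle controls were given at −1 h. Serum TNFα was measured after LPS and compared with vehicle.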

The subject of data set [14] is Rattus norvegicus. The data set can be described thus: In vivo inhibition of P38 MAPKalpha in Lewis rat assessed as decrease in LPS-stimulated TNFalpha level in serum at 10 mg/kg, po pretreated for 1 hrs followed by LPS addition measured after 1.5 hrs post dose. Type of data set: functional, organism-based. The procedure, abridged: as §4
Data set [15] relates to Rattus norvegicus. Put plainly: Toxicity in Sprague-Dawley rat assessed as dyspnea at 2000 mg/kg, po administered via gavage measured on day 1 and 2. Type of data set: organism-based. The following applies: in vivo.
Data set [16] concerns Cynomolgus monkey. Put plainly: Toxicity in cynomolgus monkey assessed as decrease in QT at 6 to 20 mg/kg, po. Type of data set: organism-based, Macaca fascicularis. The following applies: in vivo.
For the next data set, the system named is Mus musculus. Put plainly: In vivo inhibition of P38 MAPKalpha in BALB/c mouse assessed as decrease in LPS/GalN-stimulated TNFalpha level in plasma at 3 mg/kg, po administered via gavage pretreated for 1 hr followed by LPS/GalN addition measured after 1.5 hrs relative to control. Type of data set: functional. The procedure, abridged: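 Male BALB/c mice, n = 6/group, given 3, 10 or 30 mg/kg orally by gavage 1 h before i.p. D-GalN (500 mg/kg) plus LPS (1.5 μg/kg). Blood was taken by cardiac puncture and plasma TNFα measured against a vehicle-only control.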

For data set [17], the system named is Cynomolgus monkey. Put plainly: Toxicity in cynomolgus monkey assessed as induction of trchycardia at 6 to 20 mg/kg, po measured after 0.5 to 6 hrs post dose. Type of data set: organism-based, Macaca fascicularis. The following applies: in vivo.
Data set [18] concerns the target Dual specificity mitogen-activated protein kinase kinase 7 (Homo sapiens) (UniProt O14733). The data set can be described thus: Inhibition of MKK7beta (unknown origin) at 10 uM relative to control.
A short description of data set [19]: Drug metabolism in cynomolgus monkey liver microsomes assessed as 4-(4-(4-fluorophenyl)-1-methyl-2-(methylsulfonyl)-1H-imidazol-5-yl)pyridin-2-amine formation at 10 to 100 uM. It counts as ADME, Macaca fascicularis, microsome. The procedure, abridged: as §3
Data set [20] concerns Rattus norvegicus. The data set can be described thus: Antiarthritic activity in Lewis rat assessed as change in paw volume at 25 mg/kg, po bid administered for 10 days. It counts as functional, organism-based. The procedure, abridged: as §1
For another data set, the species on record is Homo sapiens. The data set can be described thus: Inhibition of PDE4 in human U937 cells assessed as [3H]cAMP hydrolysis at 1 uM relative to control. It counts as cell-based.
A short description of data set [21]: Drug metabolism in human urine assessed as 4-(4-(4-fluorophenyl)-1-methyl-2-(methylsulfinyl)-1H-imidazol-5-yl)pyridin-2-amine formation at 10 to 50 mg, po administered as single dose after 36 hrs. Type of data set: ADME, organism-based. The following applies: in vivo. The procedure, abridged:
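Healthy subjects, single oral dose. Urine collected at 0–6, 6–12, 12–24 and 24–36 h post dose and analysed for parent and metabolite. Excreted amount expressed relative to administered dose.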

Data set [22] has as its system Rattus norvegicus. The data set can be described thus: Toxicity in Sprague-Dawley rat assessed as premature death at 15 to 150 mg/kg, po administered via gavage for 28 days followed by 2 weeks off without dosing. It counts as organism-based. The following applies: in vivo. In short, it runs like this: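 Sprague–Dawley rats, 10–16 per group, 144 in total. Daily dosing for 28 days with vehicle or 15, 50 or 150 mg/kg; the top dose came from a range-finding study. Six males and six females from the control and high-dose groups were followed through a further 2-week treatment-free period. Clinical signs and histopathology recorded.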

Data set [23] can be described thus: Half life in cynomolgus monkey at 20 mg/kg, po measured on day 1 and 27 post dose by LC-MS/MS analysis. Type of data set: ADME, organism-based, Macaca fascicularis. The following applies: in vivo. The procedure, abridged: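 Cynomolgus monkeys were dosed orally at 6, 12 and 20 mg/kg daily in a 4-week toxicity study. Blood was sampled from 0.5 to 24 h post dose on days 1 and 27. Individual profiles of parent and metabolite gave Tmax, Cmax, T1/2 and AUC0–24.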

Data set [24] relates to Rattus norvegicus. Put plainly: Toxicity in Sprague-Dawley rat assessed as hypoactivity at 2000 mg/kg, po administered via gavage measured on day 1 and 2. The following applies: in vivo. It counts as organism-based.
Data set [25] relates to Rattus norvegicus. The data set can be described thus: Toxicity in rat assessed as effect on respiratory rate by measuring increase in peak expiratory flow 300 mg/kg, po administered as single dose. Type of data set: organism-based. The following applies: in vivo.
Data set [26] is described as follows: Half life in female Sprague-Dawley rat at 30 mg/kg, po by LC-MS/MS analysis. It counts as ADME, organism-based. The following applies: in vivo.

T1 sequence (Q16539 whole entry): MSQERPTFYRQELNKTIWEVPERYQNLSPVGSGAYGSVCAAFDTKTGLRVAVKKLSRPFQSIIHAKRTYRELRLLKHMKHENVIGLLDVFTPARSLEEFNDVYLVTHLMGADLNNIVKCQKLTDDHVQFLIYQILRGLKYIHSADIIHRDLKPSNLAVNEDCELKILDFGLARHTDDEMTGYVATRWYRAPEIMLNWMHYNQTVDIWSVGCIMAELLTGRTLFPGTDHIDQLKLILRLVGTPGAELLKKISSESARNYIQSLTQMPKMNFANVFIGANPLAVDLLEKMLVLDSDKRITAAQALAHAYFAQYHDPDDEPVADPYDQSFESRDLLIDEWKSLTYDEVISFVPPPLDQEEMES
Chain of Mitogen-activated protein kinase 12 (Homo sapiens) (P53778 whole entry): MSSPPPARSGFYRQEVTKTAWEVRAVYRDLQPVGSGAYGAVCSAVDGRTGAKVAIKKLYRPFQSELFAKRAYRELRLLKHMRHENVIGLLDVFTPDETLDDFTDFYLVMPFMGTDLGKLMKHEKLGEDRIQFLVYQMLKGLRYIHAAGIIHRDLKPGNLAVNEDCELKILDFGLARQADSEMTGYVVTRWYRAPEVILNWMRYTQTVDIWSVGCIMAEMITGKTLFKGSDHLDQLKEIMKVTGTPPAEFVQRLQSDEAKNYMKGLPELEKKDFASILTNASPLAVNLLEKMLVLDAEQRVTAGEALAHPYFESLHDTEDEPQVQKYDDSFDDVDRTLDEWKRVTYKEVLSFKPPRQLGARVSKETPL
Chain of Mitogen-activated protein kinase 1 (Homo sapiens) (P28482 whole entry): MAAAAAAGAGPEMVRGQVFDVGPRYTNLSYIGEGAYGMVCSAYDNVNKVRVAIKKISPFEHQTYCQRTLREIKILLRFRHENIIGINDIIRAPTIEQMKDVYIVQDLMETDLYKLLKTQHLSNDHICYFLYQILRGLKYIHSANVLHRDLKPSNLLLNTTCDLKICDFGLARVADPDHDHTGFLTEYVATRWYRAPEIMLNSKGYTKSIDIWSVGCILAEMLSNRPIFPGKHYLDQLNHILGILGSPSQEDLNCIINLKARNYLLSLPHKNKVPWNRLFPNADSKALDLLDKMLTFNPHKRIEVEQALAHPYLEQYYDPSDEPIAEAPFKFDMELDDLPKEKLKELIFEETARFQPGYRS
Chain of Dual specificity mitogen-activated protein kinase kinase 7 (Homo sapiens) (O14733 whole entry): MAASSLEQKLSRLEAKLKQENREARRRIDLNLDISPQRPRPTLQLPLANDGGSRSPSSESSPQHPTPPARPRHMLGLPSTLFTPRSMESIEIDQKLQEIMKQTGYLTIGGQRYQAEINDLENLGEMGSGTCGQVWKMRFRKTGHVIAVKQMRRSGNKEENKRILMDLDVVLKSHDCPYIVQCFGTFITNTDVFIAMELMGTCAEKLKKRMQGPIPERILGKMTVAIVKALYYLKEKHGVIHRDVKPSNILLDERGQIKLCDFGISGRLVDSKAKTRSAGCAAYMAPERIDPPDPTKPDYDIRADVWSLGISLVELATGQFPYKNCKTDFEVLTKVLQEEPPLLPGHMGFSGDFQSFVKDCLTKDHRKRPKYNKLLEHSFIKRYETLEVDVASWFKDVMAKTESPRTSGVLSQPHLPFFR

Take `Cn1c([S+](C)[O-])nc(-c2ccc(F)cc2)c1-c1ccnc(N)c1` (centres undefined): the inhibition entry in data set [1], in data set [2] and in [3] was “inactive” each time. In the data set on Canis familiaris, the peak concentration (Cmax) came to 5.1 µM.
As for `CC(=O)Nc1cc(-c2c(-c3ccc(F)cc3)nc([S+](C)[O-])n2C)ccn1` (centres undefined), the outcome in the data set with Rattus norvegicus [4] was Active. This compound also registered a peak concentration (Cmax) in [5] of 3.4 µM. Besides, the area under the curve AUC(0-t) in [6] stood at 40.9 µM·h. Further, the Drug metabolism result (in the data set with Liver [7]; in the data set on Liver [8]; with Liver [12]; in [19]) was “Metabolite_Detected” each time. The same compound had a half-maximal inhibitory concentration (IC50) in [9] of 500 nM. Moreover, the AUC(0-inf) in data set [10] turned out to be 29.8 µM·h. The half-life is 1.8 h in [11], 4.8 h in data set [23] and 2.2 h in data set [26]. For the same compound, the inhibition in vivo at 10 mg/kg with Rattus norvegicus [13] was found to be 76%. Besides, in the data set with Rattus norvegicus [14], the inhibition result was “Active”. The Activity result is recorded as “Toxic” with Rattus norvegicus [15]; “Toxic” with Cynomolgus monkey [16]; “Toxic” with Cynomolgus monkey [17]; “Non-Toxic” with Rattus norvegicus [22]; “Toxic” with Rattus norvegicus [24]; “Toxic” with Rattus norvegicus [25]. Further, the inhibition in vivo at 3 mg/kg with Mus musculus amounted to 82%. Also, the inhibition in [18] was 101%; in the data set filed under Homo sapiens, 73%. Also, the result with Rattus norvegicus [20] was inactive. For the same compound, in [21], the Drug excretion is 6 %ID.
